ChEMBL document CHEMBL1123657, “Anthrapyrazole anticancer agents. Synthesis and structure-activity relationships against murine leukemias” (J Med Chem, 1987)

Columns and labels:
[1] = test system: P388; assay: Tested for activity against P388 leukemia cells in mice, by intraperitoneal dosing and percent treated to the control values with the number of 30 day survivors i; assay type: functional, Mus musculus
How it was run: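 P388 leukemia implanted intraperitoneally in mice. Compound given ip on days 1 and 5, as mg/kg per injection across a dose series. Read-out is median survival of treated mice as a percentage of untreated controls (T/C %), taken at the optimal dose, with cures noted.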

[2] = test system: P388; assay: Optimal dose per injection in mg/kg required to inhibit growth of P388 leukemia cells in mice; assay type: functional, Mus musculus
How it was run: (§1)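 P388 leukemia implanted ip in mice; drug given ip on days 1 and 5 (ip/ip; D1,5), dosed in mg/kg per injection. Read-out is treated/control (T/C, %) with cures counted, reported at the optimal dose.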

[3] = test system: P388; assay: Activity against P388 leukemia cells in mice, by intraperitoneal dosing and net log tumor cell kill was reported; assay type: functional, Mus musculus
[4] = test system: L1210; assay: Tested in vitro against murine L1210 leukemia.; assay type: functional, cell-based; conditions: Mus musculus
[5] = test system: L1210; assay: Compound was tested in vitro against murine L1210 leukemia; IA is inactive.; assay type: functional, cell-based, Mus musculus
[6] = test system: L1210; assay: Compound was tested in vitro against murine L1210 leukemia;IA means inactive; assay type: functional, cell-based, Mus musculus
[7] = test system: P388; assay: Inhibition of P388 leukemia cells in mice, measured as percent treated to the control values with the number of 30 day survivors; assay type: functional, Mus musculus; how it was run: as §1
[8] = test system: B16; assay: Optimal dose per injection in mg/kg required to inhibit growth of murine B-16 melanoma in vivo; assay type: functional, Mus musculus
How it was run: (§2)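 Murine B-16 melanoma in vivo: tumor implanted ip, compound given ip on days 1–9 (ip/ip; D1–9), dosed as mg/kg per injection. Activity expressed as T/C (%) plus number of cures, taken at the optimal dose.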

[9] = test system: B16; assay: Tested for activity against murine B-16 melanoma in mice and percent treated to the control values with the number of 60 day survivors; assay type: functional, Mus musculus; how it was run: as §2

SMILES	T/C [1]	Dose [2]	Activity [3]	IC50 [4]	IC50 [5]	IC50 [6]	T/C [7]	Optimal dose [8]	T/C [9]
CCN(CC)CCn1nc2c3c(c(NCCN)ccc31)C(=O)c1ccccc1-2.Cl	104%	25 mg/kg	-1.5	46 nM	–	–	–	–	–
CCN(CC)CCNc1cccc2c1C(=O)c1cccc3c1c-2nn3C.Cl	–	–	–	–	Not Active	–	–	–	–
CCCCCCNc1ccc2c3c(nn2CCO)-c2ccccc2C(=O)c13	–	100 mg/kg	-1.6	–	–	Not Active	98%	–	–
CN(C)CCn1nc2c3c(c(NCCNCCO)ccc31)C(=O)c1c(O)ccc(O)c1-2.Cl	–	12.5 mg/kg	6.5	120 nM	–	–	242%	3 mg/kg	183%
Cl.O=C1c2c(O)ccc(O)c2-c2nn(CCO)c3ccc(NCCNCCO)c1c23	–	200 mg/kg	6.8	780 nM	–	–	271%	80 mg/kg	246%
Cl.O=C1c2c(O)ccc(O)c2-c2nn(CCNCCO)c3ccc(NCCN(CCO)CCO)c1c23	–	200 mg/kg	>6.6	430 nM	–	–	277%	25 mg/kg	342%
CCN(CC)CCn1nc2c3c(cccc31)C(=O)c1c(NCCNCCO)cccc1-2.Cl	117%	12.5 mg/kg	-1.3	230 nM	–	–	–	–	–
